In ChEMBL document CHEMBL3085698, “Bioactive lignans from the trunk of Abies holophylla” (J Nat Prod, 2013) one finds Activity and IC50 data, which are given here for 7 compounds.

The structures appear in SMILES notation.

Data set [1] is described as follows: Cytotoxicity against LPS-stimulated mouse BV2 cells assessed as cell viability by MTT assay relative to control. The class given is cell-based. The conditions noted are these: bv-2. An outline of the steps:
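MTT viability read in the same BV-2 setup: cells at 3 × 10^4 cells/well in DMEM with 5% FBS, compound pretreatment for 30 min, then 100 ng/mL LPS stimulation for 24 h.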
In general terms: Tetrazolium assays rely on reduction of a dye to a coloured formazan, in cell work by metabolically active cells.

Data set [2] can be described thus: Antineuroinflammatory activity in mouse BV2 cells assessed as inhibition of LPS-induced NO production incubated 30 mins prior to LPS-challenge measured after 24 hrs by Griess assay. The format is functional, cell-based. The note with it: BV-2. An outline of the steps:
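BV-2 microglia grown in DMEM with 5% FBS and 1% penicillin-streptomycin, plated at 3 × 10^4 cells/well and left 24 h. Compounds added 30 min before 100 ng/mL LPS for 24 h. Supernatant nitrite measured by Griess reagent (1% sulphanilamide, 0.1% naphthylethylenediamine in 5% phosphoric acid), read at 540 nm after 10 min against a sodium nitrite standard. L-NMMA as positive control. IC50 reported.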
(Nitrite, measured by Griess reagent, commonly stands in for NO production.)

The subject of the next data set is C6. In words: Induction of NGF secretion in rat C6 cells at 10 uM after 24 hrs by ELISA relative to control. The format is functional. An outline of the steps: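 Rat C6 glioma cells kept in DMEM with 10% FBS and 1% penicillin-streptomycin under 5% CO2, seeded at 1 × 10^5 cells/well. After 24 h, medium switched to DMEM with 2% FBS containing compound for one day. NGF released into the supernatant quantified by ELISA; viability checked by MTT. 6-Shogaol as positive control.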

As to `COc1cc(CCCO)ccc1O[C@@H](CO)Cc1ccc(O[C@@H]2OC[C@@H](O)[C@H](O)[C@H]2O)c(OC)c1`, the results for the Activity result (in data set [1]; with C6) were “Non-toxic” and 169%, respectively. In data set [2], the IC50 (in general, the concentration that gives 50% inhibition) came out at 31 µM.

Take `COc1cc(C[C@H]2[C@@H](OC)OC[C@@H]2[C@H](O)c2ccc(O)c(OC)c2)ccc1O`: the Activity with C6 turned out to be 165%.

Turning to `COc1cc([C@@H]2Oc3c(OC)cc(CCCO)cc3[C@H]2CO)ccc1O[C@@H]1O[C@@H](C)[C@H](O)[C@@H](OC)[C@H]1O`, the Activity in the data set with C6 is listed as 159%.

In the case of `COc1cc(C[C@H]2[C@H](OC)OC[C@@H]2[C@H](O)c2ccc(O)c(OC)c2)ccc1O`, the Activity result in data set [1] is reported as “Non-toxic”. Further, the IC50 in data set [2] came out at 36.4 µM.

In the case of `COc1cc([C@@H]2Oc3c(O)cc(CCCO)cc3[C@H]2CO)ccc1O[C@@H]1O[C@@H](C)[C@H](O)[C@@H](OC)[C@H]1O` (relative stereo), in data set [1], the Activity result is “Non-toxic”. For the same compound, the IC50 in data set [2] was 32.9 µM.

Take `COc1cc([C@H]2c3cc(O)c(OC)cc3C[C@H]3C(=O)OC[C@H]23)ccc1O` [ALPHA-CONIDENDRIN]: in data set [1], the Activity entry is “Non-toxic”. The IC50 in data set [2] came out at 28.5 µM.

Compound `CCCCC/C=C/C(=O)CCc1ccc(O)c(OC)c1` [SHOGAOL] yielded an Activity with C6 of 129%.
